This passage reports IC50 and Ki results from ChEMBL document CHEMBL1139243, “Synthesis and biological evaluation of a 2-aryl polyhydroxylated pyrrolidine alkaloid-based library” (Bioorg Med Chem, 2008).

The structures appear in SMILES notation. pIC50, pKi: −log10 of the molar value.

What is called pIC50 is −log10 of the IC50, conventionally taken in molar units. What is called pKi is the negative decadic logarithm of the Ki, by convention in mol/L. The low end stands for a high Ki, the high end for a low Ki.

A short description of assay [1]: Inhibition of almond beta-glucosidase. On the set-up: species or system Prunus dulcis. The method, boiled down: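 β-Glucosidase at 0.25–1 units per mL in 100 mM sodium phosphate buffer, pH 6.8, room temperature. p-Nitrophenyl glycopyranoside substrate at twice its Michaelis–Menten Km. Initial hydrolysis rates read spectrophotometrically at 405 nm. Compounds screened first at one concentration; actives retested at lower levels for IC50.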

Assay [2] can be described thus: Inhibition of yeast alpha-glucosidase. Also noted: species or system Saccharomyces cerevisiae. The essentials:
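Yeast α-glucosidase at 0.25–1 units per mL in 100 mM sodium phosphate, pH 6.8, room temperature. p-Nitrophenyl glycopyranoside substrate at twice Km, with Km 0.19 mM from a Michaelis–Menten fit. Initial velocities monitored at 405 nm. Compounds screened first at a single concentration; actives titrated lower to get IC50.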

The nature of assay [3]: Inhibition of Bacillus stearothermophilus alpha-glucosidase. Also noted: species or system Geobacillus stearothermophilus. The essentials: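 Bacillus stearothermophilus α-glucosidase at 0.25–1 units per mL in 100 mM sodium phosphate, pH 6.8, room temperature. Substrate is p-nitrophenyl glycopyranoside at twice Km, with Km 1.5 mM from a Michaelis–Menten fit. Initial hydrolysis rates read at 405 nm. Compounds screened first at a single high concentration; active ones retested at lower concentrations for IC50.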

A short description of assay [4]: Inhibition of Helix pomatia beta-mannosidase. The essentials: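 β-Mannosidase at 0.25–1 units per mL in 100 mM sodium citrate, pH 6.4, room temperature. p-Nitrophenyl glycopyranoside substrate at twice its Michaelis–Menten Km. Initial velocities read at 405 nm. Compounds screened first at a single concentration; those active titrated lower for IC50.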
A short description of assay [5]: Inhibition of yeast alpha-glucosidase by Lineweaver-Burke double reciprocal plot. On the set-up: species or system Saccharomyces cerevisiae.

Regarding `COc1ccc(OC)c([C@H]2N[C@H](CO)[C@@H](O)[C@@H]2O)c1`, the pIC50 was 3.77 in assay [1], 5.59 in assay [2], 5.40 in assay [3] and under 3.70 in assay [4].
For the compound `COc1ccc([C@H]2N[C@H](CO)[C@@H](O)[C@@H]2O)cc1`, the pIC50 is 3.91 in assay [1], 6.30 in assay [2], 5.06 in assay [3] and 4.68 in assay [4].
On the same counts, the results for `COc1ccc([C@@H]2[C@@H](O)[C@H](O)[C@@H](CO)N2C)cc1` are under 3.70, 4.42, 5.04 and 4.21.
On the same counts, the results for `COc1ccc([C@@H]2N[C@@H](CO)[C@H](O)[C@H]2O)cc1` are under 3.70, 4.68, under 3.70 and under 3.70.
On the same counts, the results for `COc1ccc([C@@H]2[C@@H](O)[C@H](O)[C@@H](CO)N2C)cc1OC` are under 3.70, 4.14, 4.62 and under 3.70.
With `COc1ccc(OC)c([C@@H]2[C@@H](O)[C@H](O)[C@@H](CO)N2C)c1`, the pIC50 in assay [1], in assay [2], in assay [3] and in assay [4] was under 3.70 in each case.
On to `COc1ccc([C@@H]2[C@@H](O)[C@H](O)[C@@H](CO)N2C)c(OC)c1`, for which the pIC50 was under 3.70 in assay [1], under 3.70 in assay [2], under 3.70 in assay [3] and 4.07 in assay [4].
For `COc1cccc([C@H]2N[C@H](CO)[C@@H](O)[C@@H]2O)c1`, the negative-log IC50 (pIC50) in assay [2] was 5.62; in assay [3] it was 4.51.
Take `OC[C@H]1N[C@H](c2ccccc2)[C@@H](O)[C@@H]1O`: the negative logarithm of the IC50 (pIC50) in assay [1] is 3.71; in assay [2], 5.00; in assay [3], 4.44; in assay [4] it was 4.03.
For `COc1ccc([C@H]2N[C@H](CO)[C@@H](O)[C@@H]2O)c(OC)c1` the same measures were 4.02, 5.11, 5.08 and 3.76.
For `COc1ccc([C@@H]2[C@@H](O)[C@H](O)[C@@H](CO)N2C)cc1O` the same measures were under 3.70, 4.55, under 3.70 and 3.74.
On the same counts, the results for `COc1ccc([C@H]2[C@H](O)[C@@H](O)[C@H](CO)N2C)cc1` are under 3.70, under 3.70, under 3.70 and under 3.70.
`COc1ccc([C@@H]2N[C@@H](CO)[C@H](O)[C@H]2O)cc1OC`: the pIC50 in assay [1] is under 3.70; in assay [2], 5.22; in assay [3], under 3.70; in assay [4] it was under 3.70.
For `CCCCN1[C@H](CO)[C@@H](O)[C@H](O)[C@H]1c1ccc(OC)c(O)c1`, the pIC50 in assay [1], in assay [2], in assay [3] and in assay [4] was under 3.70 throughout.
The compound `COc1ccc([C@H]2N[C@H](CO)[C@@H](O)[C@@H]2O)cc1OC` showed a negative logarithm of the Ki (pKi) in assay [5] of 6.15. The negative-log IC50 (pIC50) was 4.47 in assay [1], 5.96 in assay [2], 5.74 in assay [3] and 4.28 in assay [4].
On to `COc1ccc([C@@H]2N[C@@H](CO)[C@H](O)[C@H]2O)cc1O` [L-RADICAMINE A], for which the negative-log IC50 (pIC50) is under 3.70 in assay [1], under 3.70 in assay [2], under 3.70 in assay [3] and 3.95 in assay [4].
`COc1ccc([C@H]2N[C@H](CO)[C@@H](O)[C@@H]2O)cc1O` [RADICAMINE A]: the negative-log IC50 (pIC50) in assay [1] was under 3.70; in assay [2], 5.38; in assay [3] it was 4.92; in assay [4], 4.18.
On the same counts, the results for `OC[C@H]1N[C@H](c2ccc(O)cc2)[C@@H](O)[C@@H]1O` [RADICAMINE B] are under 3.70, 4.62, 5.00 and under 3.70.
